TAG inh = inhibitors of triacylglycerol accumulation, primary screen, cell-based, uHTS, fluorescence, H9c2 | AID 651582, 2012 | H9c2 cells, Nile Red lipid (TAG) fluorescence; cells loaded with 200 µM oleic acid | inhibition, % at 12.5 µM | hit rate 0.66% among 230,000;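 active = pattern-corrected inhibition of lipid staining of at least 50% with the nuclear-stain viability signal not falling by more than 50%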;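 note: 0% = DMSO wells and 100% = triacsin C control wells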
AHR act = AHR activators, primary screen, cell-based, luminescence, luciferase reporter, human; hit rate 2.5% among 320,000; AID 2796, 2010; Aryl hydrocarbon receptor (Homo sapiens), P35869; activation, % at 5 µM; AHR-responsive luciferase reporter cells; in the data active = activation above about 47%;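 note: 0% = vehicle wells and 100% = reference agonist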
Target sequence (P35869 whole entry, looked up): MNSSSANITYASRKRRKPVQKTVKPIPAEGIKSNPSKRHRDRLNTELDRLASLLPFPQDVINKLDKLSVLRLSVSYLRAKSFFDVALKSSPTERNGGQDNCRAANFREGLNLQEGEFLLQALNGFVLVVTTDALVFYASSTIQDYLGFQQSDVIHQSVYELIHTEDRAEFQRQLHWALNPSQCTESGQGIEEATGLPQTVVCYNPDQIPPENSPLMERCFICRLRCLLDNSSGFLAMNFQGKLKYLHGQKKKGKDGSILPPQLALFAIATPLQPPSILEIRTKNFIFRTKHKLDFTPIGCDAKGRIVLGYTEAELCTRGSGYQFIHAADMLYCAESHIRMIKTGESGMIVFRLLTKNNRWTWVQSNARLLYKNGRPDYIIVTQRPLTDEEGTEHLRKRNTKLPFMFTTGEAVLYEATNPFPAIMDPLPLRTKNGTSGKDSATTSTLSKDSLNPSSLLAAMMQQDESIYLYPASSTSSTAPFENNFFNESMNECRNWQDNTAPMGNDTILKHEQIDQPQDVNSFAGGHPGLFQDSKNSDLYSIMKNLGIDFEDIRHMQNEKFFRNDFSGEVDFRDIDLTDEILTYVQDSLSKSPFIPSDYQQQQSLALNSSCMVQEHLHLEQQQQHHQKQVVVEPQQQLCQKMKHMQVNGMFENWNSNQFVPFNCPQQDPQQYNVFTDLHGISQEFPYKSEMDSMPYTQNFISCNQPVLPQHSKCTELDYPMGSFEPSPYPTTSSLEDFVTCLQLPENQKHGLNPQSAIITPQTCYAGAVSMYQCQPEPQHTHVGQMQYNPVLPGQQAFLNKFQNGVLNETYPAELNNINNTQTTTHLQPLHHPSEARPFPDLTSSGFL
Efflux pump mplx = inhibitors of Candida efflux pumps in yeast, primary screen, S. cerevisiae, Nile Red, multiplex; S. cerevisiae Candida pump triplex; inhibition, % at 10 µM; hit rate 0.44% among 330,000; AID 485275, 2010;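 active = plate passing quality check with inhibition over a set limit, or well fluorescence over plate mean plus 4 SD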;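 note: Nile Red retained in pooled yeast measured as flow cytometry median fluorescence; 0% = buffer negative control and 100% = Enniatin B positive control; higher means more Nile Red kept so more efflux inhibition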
Tb MetRS inh = T. brucei MetRS inhibitors, primary screen, biochemical, luminescence; inhibition, % at 11.9 µM; purified T. brucei MetRS, ATP depletion, Kinase-Glo luminescence; AID 624268, 2012; hit rate 0.4% among 360,000; methionyl-tRNA synthetase (Trypanosoma brucei brucei);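 active = inhibition above a per-plate cutoff of the control wells' mean inhibition plus 3 SD, cut at about 5.5% in these data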;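 note: 0% = DMSO wells median and 100% = median of wells with control inhibitor compound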
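System: purified T. brucei MetRS enzyme / Detection: Kinase-Glo luciferase luminescence reporting remaining unconsumed ATP / Medium: HEPES buffer with MgCl2, KCl, DTT, spermine, BSA, pyrophosphatase / Replication: singlicate, one well per compound / Evaluation: percent inhibition relative to median high and low control wells / Schedule: 2 h aminoacylation at 25 °C after 15 min preincubation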
SMARCA2 act = SMARCA2 (BRM) function activators, primary screen, cell-based, luminescence, high throughput; MG213 cells, MMTV-luciferase reporter, dexamethasone, overnight; activation, % at 9.1 µM; hit rate 1% among 370,000; AID 652017, 2013; in the data active = activation above about 7.8%;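 note: 0% = vehicle wells and 100% = reference activator wells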
* marks the source's active call; other numbers are inactive results; · = no result shown. In the library only some 4.1% were active in any assay of this set; here they are far more common.

SMILES	TAG inh	AHR act	Efflux pump mplx	Tb MetRS inh	SMARCA2 act
Cc1nc(Nc2cccc(F)c2)c2oc3ccccc3c2n1	·	48.8*	-0.2	0.2	1.9
CS(=O)(=O)N[C@@H]1C[C@@H]2O[C@@H](CO)CC[C@@H]2O[C@@H]1CCc1ccc(/C=C/c2ccccc2)cc1	·	·	·	·	-1.3
COC(=O)/C(=C\Nc1ccccc1N)c1ncc(C(F)(F)F)cc1Cl	-0.5	69.4*	-0.2	-3.8	6.8
O=C1C(=Cc2cccs2)C(=O)c2ccccc21	·	12.2	0.0	-1.5	-1.8
CN(C)/C=C/C(=O)c1cnc(-c2ccccc2Cl)s1	3.2	56.9*	-0.1	-0.4	0.7
COc1ccc(CCN2CCCC(CN(C)C(=O)c3cc(C)oc3C)C2)cc1 (centres undefined)	10.0	2.5	0.0	-0.2	7.8*
O=c1c(Br)ccc(Br)cc1Br	98.8*	·	·	-0.1	-12.6
COc1cc(-c2nc3ccc4ccccc4c3c3c2CCC3)ccc1O	·	71.6*	0.1	-0.3	-1.3
Nc1cc(-c2nc3ncccc3o2)ccc1Cl	·	59.0*	-0.2	-0.6	3.3
Clc1ccc(-c2nc(NCCCN3CCOCC3)c3ccccc3n2)cc1	20.3	70.7*	0.0	2.5	-1.6
CCOc1ccccc1/C=C/C(=O)c1ccc(Cl)cc1	-5.8	70.5*	0.0	-0.9	0.9
O=C(C[C@@H]1C[C@@H]2c3cc(NC(=O)c4ccc5c(c4)OCO5)ccc3O[C@@H]2[C@@H](CO)O1)NCc1cccnc1	·	·	·	·	-6.1
COC(=O)[C@]12C[C@H](CC(=O)NCc3ccc(OC)c(OC)c3)C(=O)N(Cc3ccco3)C1=C[C@H](C(C)(C)C)O[C@@H]2C	·	·	·	·	-1.0
O=C1OC(c2cc(Br)c(O)c(Br)c2)c2ccccc21 (centres undefined)	-8.6	·	·	-0.4	3.2
COc1ccc(C)cc1NC(=O)c1ccc(OC(F)F)cc1	-5.3	69.9*	0.5	0.6	-3.5
Oc1c(C(c2ccccn2)N2CCCCC2)cc(Cl)c2cccnc12 (centres undefined)	86.7*	9.3	0.0	-0.9	-2.2
COc1cccc(Nc2nnc(SCc3nc4ccccc4s3)s2)c1	·	66.6*	0.0	0.2	0.0
O=C(CSc1nnnn1CCCO)Nc1ccc2c(c1)OCO2	8.3	54.8*	0.0	0.1	1.5
O=C(CN1C(=O)S/C(=C\C=C\c2ccccc2)C1=O)Nc1ccc(C(=O)O)cc1	6.0	-0.5	-0.1	-0.9	-2.0
C=C(C)CSc1nc2sc(C)c(C)c2c(=O)n1C	·	·	·	·	-3.2
COC(=O)c1cc(Br)c(=O)n(CCc2ccc(F)cc2)c1	8.6	56.4*	-0.2	-1.2	1.1
FC(F)(F)c1cccc(-n2cc(-c3ccccc3)[nH]c2=S)c1	·	61.3*	-0.2	-1.1	-1.3
Cc1ccsc1/C=N/N=C1\C(=O)Nc2ccccc21	·	69.8*	0.0	-0.8	4.6
O=c1cc(-c2cccc(Br)c2)oc2cccc(O)c12	·	48.5*	0.0	-0.1	0.6
Cc1ccc(S(=O)(=O)NNC(=O)Nc2ccc(Cl)cc2)cc1	·	0.3	-0.1	2.5	8.8*
SMILES	TAG inh	AHR act	Efflux pump mplx	Tb MetRS inh	SMARCA2 act
Clc1ccc(-c2csc(Nc3cccnc3)n2)cc1	5.4	81.4*	0.0	-0.3	-2.6
CCOc1ccc2nc(N/C(N)=N/C(=S)Nc3ccc(OC)cc3)nc(C)c2c1	14.5	63.5*	0.1	0.0	0.0
CCOC(=O)C1CSCCS(=O)(=O)N1Cc1ccccc1C (centres undefined)	·	·	·	·	-6.1
Cc1ccccc1C1=NC(c2ccc(F)cc2F)ON1 (centres undefined)	4.6	10.6	0.0	-0.5	-0.2
C=CCC[C@H](Cc1ccc(F)cc1)C(=O)OC[C@@H](NC(=O)[C@@H](CC=C)CC(=O)N[C@@H](CO)Cc1ccccc1)C(C)(C)C	32.6	2.0	0.0	-0.2	0.7
Cc1nc(NCCc2ccccc2F)c(C#N)c(C)c1[N+](=O)[O-]	4.4	51.5*	-0.2	0.3	-0.2
O=C1CSC(=S)N1/N=C/c1cc(Br)c(O)c(Br)c1	·	0.4	7.5*	0.0	·
O=C(N[C@H](Cc1ccccc1)C(=O)NCCN1CCOCC1)[C@H]1O[C@@H](n2ccc(=O)[nH]c2=O)[C@H](O)[C@@H]1O	·	·	·	·	3.3
Cc1ccc(-c2nn(-c3ccccc3)cc2C(=O)N2CCN(C3CCS(=O)(=O)C3)CC2)cc1 (centres undefined)	-14.6	-0.1	0.0	0.0	0.0
CCCCCc1cc(=O)oc2c(C(CCN3CCCCC3)c3ccc(OC)cc3)c(OC)cc(OC)c12 (centres undefined)	111.2*	0.2	0.0	0.0	1.2
c1cc(-c2n[nH]c(-c3ccncc3)n2)ccn1	-2.9	3.1	0.0	-0.6	-2.9
O=C1Nc2ccccc2O/C1=C\c1ccccc1Br	·	53.2*	0.0	-0.5	0.6
N#CCC(=O)Nc1ccc(C(=O)OCC(=O)c2c[nH]c3ccccc23)cc1	-3.3	19.8	0.2	0.5	7.9*
O=C(Nc1ccsc1C(=O)O)c1ccccc1	·	4.7	0.0	-1.0	6.3
COc1ccc(C2CCC3(CCC(=O)N3CCOC(=O)NCc3ccc(Cl)cc3)CC2)cc1 (centres undefined)	·	·	·	·	-5.9
COc1ccccc1CNC(=O)COc1ccc(C)cc1	-0.8	0.1	-0.1	-0.1	-0.8
COc1ccc(OC)c(NC(=S)N(CCc2c(C)[nH]c3ccccc23)Cc2cccs2)c1	7.0	50.0*	0.0	-0.4	-2.5
O=C(NCCc1c[nH]c2ccccc12)OCc1cn(Cc2ccc(C(F)(F)F)cc2)nn1	·	·	·	·	-1.7
Cc1cc(C2=CC(=O)C[C@H](c3ccc4c(c3)OCO4)C2)ccc1F	-20.5	79.0*	0.0	0.3	0.1
NC(=O)c1nsc(C(=O)N(c2cccc(F)c2)C(C(=O)NCC2CCCO2)c2c[nH]c3ccccc23)c1N (centres undefined)	·	64.6*	0.0	0.2	1.2
CCOc1ccc(Nc2nc3ccccc3n2C)cc1	-8.9	0.7	0.0	-0.2	4.1
Cc1no[n+]([O-])c1COc1cccc(/C=C2\N=C(c3ccccc3)OC2=O)c1	·	-1.0	0.2	-1.0	-2.5
CC(=O)Nc1ccc2c(c1)OCO2	8.6	1.2	-0.1	-0.8	-0.3
COc1ccc(C2c3[nH]c4ccccc4c3C[C@H]3C(=O)N(C)CC(=O)N23)cc1OC (some centres undefined)	·	2.4	0.0	-0.6	-3.8
CC1=CC(O)(c2ccccn2)P(=O)(c2ccccc2)C=C1C (centres undefined)	·	·	·	·	-5.0
SMILES	TAG inh	AHR act	Efflux pump mplx	Tb MetRS inh	SMARCA2 act
Cc1cc(=O)[nH]c(SCc2nnnn2-c2ccc(Cl)cc2)n1	·	1.1	-0.1	0.6	0.9
CCCCOc1ccc(C(=O)NC2CCCCN(Cc3ccccc3C)C2=O)cc1 (centres undefined)	·	·	·	·	-2.9
O=Nc1ccc(O)c2ncccc12	67.2*	2.4	-0.1	-0.3	-6.2
COc1ccc(/C=C/c2nc(-c3ccccc3)cc(=O)[nH]2)cc1	-4.8	76.2*	0.4	-0.5	-3.3
CC(=NCCCn1ccnc1)C1=C(O)c2ccccc2C1=O	·	22.7	0.0	0.1	1.5
COC(=O)C[C@@H]1CC[C@H]2[C@H](COc3ccc(NC(=O)C4CCC4)cc3C(=O)N2C)O1	·	·	·	·	-3.9
C=CCc1cccc(/C=N/NC(=O)c2ccccc2OC)c1O	·	76.9*	-0.2	0.2	3.0
Cc1c(CN(C)Cc2cn(C)nc2-c2ccccc2F)[nH]c2ccccc12	-10.8	48.0*	0.2	-0.7	0.2

Screens from PubChem.
